Measurements from paper PMC4279188 (Theranostics, 2015).

Assays:
Akt = experiment: Western blot of HUVECs, phosphorylated Akt; type: cell-based, human; settings: co-treatment with PEG-Ex4
In short: (§1)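 HUVEC lysates were prepared in RIPA buffer and protein was quantified by BCA. Proteins were resolved by SDS-PAGE and transferred to nitrocellulose, then blocked in 5% milk. Blots were probed overnight at 4 °C with anti-VEGF or anti-pAkt plus anti-β-actin, followed by secondary antibodies. Detection was by chemiluminescence on X-ray film. pAkt blots were stripped at 50 °C for 30 min and reprobed for total Akt. Data are mean ± SEM.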

VEGF = experiment: Western blot of HUVECs, VEGF; type: cell-based, human; settings: co-treatment with PEG-Ex4
In short: as §1

[1] = breakdown by dipeptidyl peptidase-4 (DPP4); no reference given for the value; cited from earlier work

O=c1cc(N2CCOCC2)oc2c(-c3ccccc3)cccc12 [LY294002]
effect of PEG-Ex4 on p-Akt in HUVECs, inhibition by co-treatment (Akt): abolished the effect of PEG-Ex4 on p-Akt | effect of PEG-Ex4 on VEGF expression in HUVECs, inhibition by co-treatment (VEGF): abolished

exendin-4(9-39)
effect of PEG-Ex4 on p-Akt in HUVECs, inhibition by co-treatment (Akt): abolished the effect of PEG-Ex4 on p-Akt | effect of PEG-Ex4 on VEGF expression in HUVECs, inhibition by co-treatment (VEGF): abolished

glucagon-like peptide-1 [GLP-1]
half-life, in words [1]: a few minutes
